Test results from ChEMBL document CHEMBL1124400, “Synthesis and evaluation of antileukemic activity of 5-thienyl- or 5-(2-furyl)-2,3-dihydro-6,7-bis(hydroxymethyl)-1H-pyrrolizine bis(alkylcarbamates) and derivatives” (J Med Chem, 1989).
Values joined by “and” are separate entries in the source; they are usually repeats but may differ in a detail not shown here. Equal values may be shown once.

Key:
Mus musculus [1] = test: MST of mitomycin 2 mg/kg treated group x 100/MST of untreated control group at a dose of 100 mg/kg in L1210 leukemic mice; assay type: functional
In short: (§1)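 Reference group of 8 B6D2F1 mice bearing ip-grafted 10⁵ L1210 cells (day 0), given mitomycin 2 mg/kg in distilled water ip on days 1, 5 and 9. Controls were 12 mice given vehicle only. Mortality was followed daily with autopsy. Ref I = mitomycin-group MST × 100/control MST, run alongside each test experiment.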

Mus musculus [2] = test: Median survival time of treated group / untreated group, when 20 mg/kg compound is administered intraperitoneally in L1210 leukemic mice; assay type: functional; conditions: route intraperitoneal
In short: (§2)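 Male 3-month-old B6D2F1 mice, 10⁵ L1210 cells ip on day 0. Compound was given ip on days 1, 5 and 9 in aqueous 20% Tween 80 (0.1–0.2 mL per 20 g), 8 mice per group. Twelve vehicle controls. Daily mortality with autopsy to assign leukemic versus toxic death. I = treated MST × 100/control MST. Wilcoxon test, p < 0.05; active if I > 125 and p < 0.05.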

[3] = Lethal dose in L1210 leukemic mice, by administering compound intraperitoneally; assay type: toxicity, organism-based; conditions: mouse, in vivo, ip
In short: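 Male B6D2F1 mice (3 months old) received 10⁵ L1210 leukemia cells ip on day 0. One day later they were given compound ip. Mortality was recorded daily for 9 days and the acute LD50 expressed in mg/kg.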

Mus musculus [4] = test: Median survival time of treated group / untreated group, when 50 mg/kg compound is administered intraperitoneally in L1210 leukemic mice; assay type: functional; conditions: route intraperitoneal; in short: as §2
Mus musculus [5] = test: MST of mitomycin 2 mg/kg treated group x 100/MST of untreated control group at a dose of 50 mg/kg in L1210 leukemic mice; assay type: functional; in short: as §1
Mus musculus [6] = test: MST of mitomycin 2 mg/kg treated group x 100/MST of untreated control group at a dose of 20 mg/kg in L1210 leukemic mice; assay type: functional; in short: as §1
Mus musculus [7] = test: Median survival time of treated group / untreated group, when 100 mg/kg compound is administered intraperitoneally in L1210 leukemic mice; assay type: functional; conditions: route intraperitoneal; in short: as §2
[8] = Ratio, I x 100/ref I at a dose of 20 mg/kg in L1210 leukemic mice; assay type: functional
In short: (§3)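 Male B6D2F1 mice, 3 months old, received 10^5 L1210 cells ip on day 0. Dosing was ip on days 1, 5 and 9 in 20% aqueous Tween 80, 0.1–0.2 mL per 20 g, with 8 mice per group. There were 12 vehicle controls and 8 mice given mitomycin 2 mg/kg ip in water. Daily mortality was recorded, with autopsies. Ratio = treated-group MST ×100/reference-group MST; Wilcoxon, p<0.05.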

[9] = Ratio, I x 100/ref I at a dose of 100 mg/kg in L1210 leukemic mice; assay type: functional; in short: as §3
[10] = Ratio, I x 100/ref I at a dose of 50 mg/kg in L1210 leukemic mice; assay type: functional; in short: as §3
[11] = Ratio, I x 100/ref I at a dose of 16 mg/kg in L1210 leukemic mice; assay type: functional; in short: as §3
Mus musculus [12] = test: Median survival time of treated group / untreated group, when 75 mg/kg compound is administered intraperitoneally in L1210 leukemic mice; assay type: functional; conditions: route intraperitoneal; in short: as §2
Mus musculus [13] = test: Median survival time of treated group / untreated group, when 100 mg/kg compound is administered intraperitoneally in L1210 leukemic mice; conditions: route intraperitoneal
[14] = Ratio of acute lethal dose to the efficient dose at 100 mg/kg dose; assay type: functional
In short: (§4)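 Ratio of acute LD50 to efficient dose. LD50 came from single ip dosing one day after ip grafting of 10⁵ L1210 cells in B6D2F1 mice, with 9-day mortality. The efficient dose came from ip treatment on days 1, 5 and 9 in the median-survival test.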

Mus musculus [15] = test: MST of mitomycin 2 mg/kg treated group x 100/MST of untreated control group at a dose of 40 mg/kg in L1210 leukemic mice; assay type: functional; in short: as §1
[16] = Ratio, I x 100/ref I at a dose of 40 mg/kg in L1210 leukemic mice; assay type: functional; in short: as §3
[17] = Ratio, I x 100/ref I at a dose of 75 mg/kg in L1210 leukemic mice
Mus musculus [18] = test: MST of mitomycin 2 mg/kg treated group x 100/MST of untreated control group at a dose of 16 mg/kg in L1210 leukemic mice; assay type: functional; in short: as §1
Mus musculus [19] = test: MST of mitomycin 2 mg/kg treated group x 100/MST of untreated control group at a dose of 75 mg/kg in L1210 leukemic mice; assay type: functional; in short: as §1
Mus musculus [20] = test: Median survival time of treated group / untreated group, when 40 mg/kg compound is administered intraperitoneally in L1210 leukemic mice; assay type: functional; conditions: route intraperitoneal; in short: as §2
Mus musculus [21] = test: Median survival time of treated group / untreated group, when 16 mg/kg compound is administered intraperitoneally in L1210 leukemic mice; assay type: functional; conditions: route intraperitoneal; in short: as §2
[22] = Ratio of acute lethal dose to the efficient dose at 85 mg/kg dose; assay type: functional; in short: as §4
Mus musculus [23] = test: Median survival time of treated group / untreated group, when 4 mg/kg compound is administered intraperitoneally in L1210 leukemic mice; assay type: functional; conditions: route intraperitoneal; in short: as §2
Mus musculus [24] = test: MST of mitomycin 2 mg/kg treated group x 100/MST of untreated control group at a dose of 4 mg/kg in L1210 leukemic mice; assay type: functional; in short: as §1
Mus musculus [25] = test: Median survival time of treated group / untreated group, when 15 mg/kg compound is administered intraperitoneally in L1210 leukemic mice; assay type: functional; conditions: route intraperitoneal; in short: as §2
[26] = Ratio, I x 100/ref I at a dose of 15 mg/kg in L1210 leukemic mice; assay type: functional; in short: as §3
Mus musculus [27] = test: Median survival time of treated group / untreated group, when 10 mg/kg compound is administered intraperitoneally in L1210 leukemic mice; assay type: functional; conditions: route intraperitoneal; in short: as §2
Mus musculus [28] = test: MST of mitomycin 2 mg/kg treated group x 100/MST of untreated control group at a dose of 10 mg/kg in L1210 leukemic mice; assay type: functional; in short: as §1
Mus musculus [29] = test: MST of mitomycin 2 mg/kg treated group x 100/MST of untreated control group at a dose of 15 mg/kg in L1210 leukemic mice; assay type: functional; in short: as §1
[30] = Ratio, I x 100/ref I at a dose of 10 mg/kg in L1210 leukemic mice; assay type: functional; in short: as §3
[31] = Ratio, I x 100/ref I at a dose of 4 mg/kg in L1210 leukemic mice; assay type: functional; in short: as §3
[32] = Ratio of acute lethal dose to the efficient dose at 20 mg/kg; assay type: functional; in short: as §4
Mus musculus [33] = test: MST of mitomycin 2 mg/kg treated group x 100/MST of untreated control group at a dose of 8 mg/kg in L1210 leukemic mice; assay type: functional; in short: as §1
[34] = Ratio, I x 100/ref I at a dose of 8 mg/kg in L1210 leukemic mice; assay type: functional; in short: as §3
Mus musculus [35] = test: Median survival time of treated group / untreated group, when 8 mg/kg compound is administered intraperitoneally in L1210 leukemic mice; assay type: functional; conditions: route intraperitoneal; in short: as §2

Structure (SMILES): CNC(=O)OCc1c(COC(=O)NC)c(-c2ccco2)n2c1CCC2
- Ref I oncostatic index (Mus musculus [1]): 125
- Oncostatic index (Mus musculus [2]): 100
- LD50 [3]: > 150 mg/kg
- Oncostatic index (Mus musculus [4]): 108
- Ref I oncostatic index (Mus musculus [5]): 117
- Ref I oncostatic index (Mus musculus [6]): 117
- Oncostatic index (Mus musculus [7]): 100
- Ratio [8]: 86
- Ratio [9]: 80
- Ratio [10]: 92

Structure (SMILES): CNC(=O)OCc1c(COC(=O)NC)c(-c2ccsc2)n2c1CCC2
- Ratio [11]: 80
- Ref I oncostatic index (Mus musculus [1]): 140
- Oncostatic index (Mus musculus [12]): 120
- Oncostatic index (Mus musculus [13]): 120
- LD50 [3]: > 150 mg/kg
- Ratio [14]: 1.2
- Ref I oncostatic index (Mus musculus [15]): 125
- Ratio [16]: 80
- Ratio [17]: 86
- Ref I oncostatic index (Mus musculus [18]): 125
- Ref I oncostatic index (Mus musculus [19]): 140 and 126
- Oncostatic index (Mus musculus [20]): 100
- Oncostatic index (Mus musculus [21]): 100
- Ratio [9]: 86
- Ratio [22]: 1.4

Structure (SMILES): CC(C)NC(=O)OCc1c(COC(=O)NC(C)C)c(-c2cccs2)n2c1CCC2
- Oncostatic index (Mus musculus [23]): 108
- Ref I oncostatic index (Mus musculus [24]): 164
- Oncostatic index (Mus musculus [25]): 125
- LD50 [3]: 35 mg/kg
- Ratio [26]: 90
- Oncostatic index (Mus musculus [27]): 129
- Ref I oncostatic index (Mus musculus [28]): 163
- Ref I oncostatic index (Mus musculus [29]): 139
- Ratio [30]: 79
- Ratio [31]: 66

Structure (SMILES): CNC(=O)OCc1c(COC(=O)NC)c(-c2cccs2)n2c1CSC2
- Oncostatic index (Mus musculus [2]): 125
- LD50 [3]: 50 mg/kg
- Ratio [32]: 2.5
- Ref I oncostatic index (Mus musculus [33]): 117
- Ref I oncostatic index (Mus musculus [6]): 121
- Ratio [8]: 103
- Ratio [34]: 86
- Oncostatic index (Mus musculus [35]): 100
